Source: ChEMBL document CHEMBL4145675, “2-Phenylquinoline S. aureus NorA Efflux Pump Inhibitors: Evaluation of the Importance of Methoxy Group Introduction” (J Med Chem, 2018)
≈ marks a conversion by molar mass, not a printed value. Calls of active or inactive are those of the source. The calls are words filed in the database; no cut-off is given here.

Assays:
[1] = target: T1, Quinolone resistance protein NorA (Staphylococcus aureus) (UniProt P0A0J7); experiment: Inhibition of NorA in Staphylococcus aureus SA-1199B expressing GrlA A116E mutant assessed as reduction in EtBr efflux at 50 uM incubated for 5 mins by fluorescence based assay
T1 sequence (whole entry): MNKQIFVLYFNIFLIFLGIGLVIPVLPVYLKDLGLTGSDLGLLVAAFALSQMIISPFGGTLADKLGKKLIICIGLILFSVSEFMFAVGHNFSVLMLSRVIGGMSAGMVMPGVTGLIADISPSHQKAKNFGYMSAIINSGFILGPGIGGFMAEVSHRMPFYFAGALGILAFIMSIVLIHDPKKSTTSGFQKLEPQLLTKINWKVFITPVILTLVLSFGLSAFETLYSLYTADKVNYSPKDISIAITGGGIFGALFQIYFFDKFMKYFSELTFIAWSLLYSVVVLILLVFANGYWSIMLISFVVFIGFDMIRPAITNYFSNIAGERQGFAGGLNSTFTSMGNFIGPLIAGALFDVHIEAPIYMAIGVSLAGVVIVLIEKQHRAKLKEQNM
Outline: (§1)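 Cells were grown overnight in cation-supplemented Mueller-Hinton broth at 35 °C and subcultured to OD600 0.7–0.8. They were loaded at OD600 0.8 with 25 µM EtBr plus 100 µM CCCP (final) for 20 min at room temperature. Cells were then resuspended in fresh broth with or without compound, 50 µM for the single-point screen or a concentration series for IC50. Fluorescence (ex 485/em 645 nm) was read for 5 min. Inhibition was calculated from the fluorescence decrease versus untreated cells. Biological triplicate, each run twice.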

[2] = target: Quinolone resistance protein NorA (Staphylococcus aureus, UniProt P0A0J7, A116E); experiment: Inhibition of NorA in Staphylococcus aureus SA-1199B expressing GrlA A116E mutant assessed as reduction in EtBr efflux incubated for 5 mins by fluorescence based assay; outline: as §1
[3] = target: T1, Quinolone resistance protein NorA (Staphylococcus aureus); experiment: Inhibition of NorA in Staphylococcus aureus SA-1199B expressing GrlA A116E mutant assessed as minimal potentiating drug concentration causing 8 fold reduction in ciprofloxacin MIC by microdilution method based Checkerboard assay
[4] = target: T1, Quinolone resistance protein NorA (Staphylococcus aureus); experiment: Inhibition of NorA in Staphylococcus aureus SA-1199B expressing GrlA A116E mutant assessed as synergistic potentiation of ciprofloxacin-induced antimicrobial activity at 0.78 ug/ml by microdilution method based Checkerboard assay
[5] = system: Staphylococcus aureus; experiment: Antimicrobial activity against Staphylococcus aureus SA-1199B expressing wild type norA by microdilution method; type: organism-based; conditions: in vivo
Outline: (§2)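 Broth microdilution MIC per CLSI guidelines. ATCC 25923 is norA wild-type. SA-1199B overexpresses norA and carries an A116E GrlA substitution.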

[6] = system: Staphylococcus aureus; experiment: Antimicrobial activity against Staphylococcus aureus ATCC 25923 by microdilution method; type: organism-based; conditions: in vivo; outline: as §2
[7] = target: T1, Quinolone resistance protein NorA (Staphylococcus aureus); experiment: Inhibition of NorA in Staphylococcus aureus SA-1199B expressing GrlA A116E mutant assessed as synergistic potentiation of ciprofloxacin-induced antimicrobial activity at 0.78 to 100 ug/ml by microdilution method based Checkerboard assay
[8] = system: Staphylococcus aureus; experiment: Synergistic potentiation of ciprofloxacin-induced antimicrobial activity against wild type Staphylococcus aureus ATCC 25923 at 0.78 to 100 ug/ml by microdilution method based Checkerboard assay; type: functional, organism-based
[9] = system: Staphylococcus aureus; experiment: Synergistic potentiation of ciprofloxacin-induced antimicrobial activity against Staphylococcus aureus SA-1199 at 0.78 to 100 ug/ml by microdilution method based Checkerboard assay; type: functional, organism-based
[10] = system: Staphylococcus aureus; experiment: Antimicrobial activity against Staphylococcus aureus SA-1199B expressing wild type norA and co-expressing GrlA A116E mutant by microdilution method; type: organism-based; conditions: in vivo
Outline: (§3)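 CLSI broth microdilution MIC of the compound alone. Strains: SA-K1902 (norA deleted), SA-K2378 (SA-K1902 carrying norA plus its promoter on multicopy plasmid pCU1), SA-1199B (norA overexpressing, GrlA A116E).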

[11] = system: Staphylococcus aureus; experiment: Antimicrobial activity against NorA deficient Staphylococcus aureus SA-K1902 by microdilution method; type: organism-based; conditions: in vivo; outline: as §3

| SMILES | inhibition [1] [%] | IC50 [2] [µM] | Activity [3] [µg/mL] | inhibition [4] | MIC [5] [µg/mL] | MIC [6] [µg/mL] | inhibition [7] | synergistic potentiation of ciprofloxacin activity [8] | inhibition [9] | MIC [10] [µM] | MIC [11] [µg/mL] |
| --- | --- | --- | --- | --- | --- | --- | --- | --- | --- | --- | --- |
| CCCOc1ccc(-c2cc(O)c3cc(OC)c(OC)cc3n2)cc1 | 79.2 | – | – | – | – | – | – | – | – | – | – |
| CCCOc1ccc(-c2cc(OCCN3CCCCCC3)c3cc(OC)cc(OC)c3n2)cc1 | 80.3 | 1.8 | 1.56 | Active | > 100 | > 100 | Active | Active | Active | > 215 | – |
| CCCOc1ccc(-c2cc(OCCN3CCNCC3)c3cc(OC)ccc3n2)cc1 | 84.4 | 15.6 | – | – | – | – | – | – | – | 29.6 (≈ 12.5 µg/mL) | – |
| CCCOc1ccc(-c2cc(OCCCl)c3cccc(OC)c3n2)cc1 | 6.8 | – | – | – | – | – | – | – | – | – | – |
| CCCOc1ccc(-c2cc(OCCN3CCNCC3)c3ccc(OC)cc3n2)cc1 | 100 | 5.5 | 6.25 | – | 100 (≈ 237 µM) | 100 (≈ 237 µM) | Active | Active | Active | 237 (≈ 99.9 µg/mL) | – |
| CCCOc1ccc(-c2cc(OCCN3CCCCC3)c3cccc(OC)c3n2)cc1 | 88.7 | 11.9 | – | – | – | – | – | – | – | 238 (≈ 100 µg/mL) | – |
| CCCOc1ccc(-c2cc(OCCN3CCN(Cc4ccccc4)CC3)c3cc(OC)ccc3n2)cc1 | 32 | – | – | – | – | – | – | – | – | – | – |
| CCCOc1ccc(-c2cc(OCCCN(C)C)c3cc(OC)ccc3n2)cc1 | 79.5 | – | – | – | – | – | – | – | – | – | – |
| CCCOc1ccc(-c2cc(OCCN(CC)CC)c3c(OC)cccc3n2)cc1 | 96.5 | 9.4 | 3.13 | Active | 12.5 (≈ 30.6 µM) | 12.5 (≈ 30.6 µM) | Active | Active | Active | 30.6 (≈ 12.5 µg/mL) | – |
| CCCOc1ccc(-c2cc(O)c3c(OC)cccc3n2)cc1 | 91.4 | 4.1 | – | – | – | – | – | – | – | 40.4 (≈ 12.5 µg/mL) | – |
| CCCOc1ccc(-c2cc(OCCN(CC)CC)c3cc(OC)cc(OC)c3n2)cc1 | 92.4 | 4.6 | 6.25 | – | > 100 | 100 (≈ 228 µM) | Active | Active | Active | > 228 | – |
| CCCOc1ccc(-c2cc(OCCN3CCCCC3)c3c(OC)cc(OC)cc3n2)cc1 | 49.7 | – | – | – | – | – | – | – | – | – | – |
| CCCOc1ccc(-c2cc(OCCN3CCc4cc(OC)c(OC)cc4C3)c3ccc(OC)cc3n2)cc1 | 91 | 4.7 | 3.13 | Active | > 100 | > 100 | Active | Active | Active | > 189 | – |
| CCCOc1ccc(-c2cc(OCCN3CCNCC3)c3cccc(OC)c3n2)cc1 | 100 | 9.9 | 25 | – | > 100 | > 100 | Active | Active | Active | > 237 | – |
| CCCOc1ccc(-c2cc(OCCCl)c3cc(OC)ccc3n2)cc1 | 10.5 | – | – | – | – | – | – | – | – | – | – |
| CCCOc1ccc(-c2cc(OCCN3CCCCC3)c3cc(OC)cc(OC)c3n2)cc1 | 93.8 | 3.8 | 6.25 | – | > 100 | 100 (≈ 222 µM) | Active | Active | Active | > 222 | – |
| CCCOc1ccc(-c2cc(OCCN3CCN(Cc4ccccc4)CC3)c3ccc(OC)cc3n2)cc1 | 92.1 | 7.3 | > 100 | – | > 100 | > 100 | Active | Active | Active | > 195 | – |
| CCCOc1ccc(-c2cc(OCCN(CC)CC)c3c(OC)cc(OC)cc3n2)cc1 | 93.1 | 2.8 | 1.56 | – | > 100 | 100 (≈ 228 µM) | Active | Active | Active | > 228 | 25 (≈ 57 µM) |

| SMILES | inhibition [1] [%] | IC50 [2] [µM] | Activity [3] [µg/mL] | inhibition [4] | MIC [5] [µg/mL] | MIC [6] [µg/mL] | inhibition [7] | synergistic potentiation of ciprofloxacin activity [8] | inhibition [9] | MIC [10] [µM] | MIC [11] [µg/mL] |
| --- | --- | --- | --- | --- | --- | --- | --- | --- | --- | --- | --- |
| CCCOc1ccc(-c2cc(OCCN3CCc4cc(OC)c(OC)cc4C3)c3cc(OC)ccc3n2)cc1 | 33 | – | – | – | – | – | – | – | – | – | – |
| CCCOc1ccc(-c2cc(OCCN(CC)CC)c3cc(OC)c(OC)cc3n2)cc1 | 95.4 | 4.1 | 50 | – | > 100 | 100 (≈ 228 µM) | Active | Active | Active | > 228 | – |
| CCCOc1ccc(-c2cc(OCCN3CCCCCC3)c3ccc(OC)cc3n2)cc1 | 91.3 | 4.9 | 3.13 | Active | 100 (≈ 230 µM) | > 100 | Active | Active | Active | 212.3 (≈ 92.3 µg/mL) | – |
| CCCOc1ccc(-c2cc(OCCN3CCCCCC3)c3c(OC)cc(OC)cc3n2)cc1 | 74.1 | – | – | – | – | – | – | – | – | – | – |
| CCCOc1ccc(-c2cc(OCCN3CCCCCC3)c3cc(OC)c(OC)cc3n2)cc1 | 67.9 | – | – | – | – | – | – | – | – | – | – |
| CCCOc1ccc(-c2cc(OCCN3CCCCC3)c3cc(OC)c(OC)cc3n2)cc1 | 92.1 | 3.9 | 3.13 | – | > 100 | 100 (≈ 222 µM) | Active | Active | Active | > 222 | – |
| C=COc1cc(-c2ccc(OCCC)cc2)nc2c(OC)cccc12 | 13.3 | – | – | – | – | – | – | – | – | – | – |
| CCCOc1ccc(-c2cc(OCCCl)c3ccc(OC)cc3n2)cc1 | 57.5 | – | – | – | – | – | – | – | – | – | – |
| CCCOc1ccc(-c2cc(OCCN3CCc4cc(OC)c(OC)cc4C3)c3cccc(OC)c3n2)cc1 | 65.5 | – | – | – | – | – | – | – | – | – | – |
| CCCOc1ccc(-c2cc(OCCN3CCCCCC3)c3cc(OC)ccc3n2)cc1 | 92.2 | 8.1 | < 3.13 | – | 25 (≈ 57.5 µM) | 12.5 (≈ 28.8 µM) | Active | Active | Active | 28.7 (≈ 12.5 µg/mL) | – |
| CCCOc1ccc(-c2cc(OCCCN(C)C)c3ccc(OC)cc3n2)cc1 | 100 | 4.3 | 6.25 | – | 100 (≈ 253 µM) | 100 (≈ 253 µM) | Active | Active | Active | 232 (≈ 91.5 µg/mL) | – |
| CCCOc1ccc(-c2cc(OCCCN(C)C)c3cccc(OC)c3n2)cc1 | 64.7 | – | – | – | – | – | – | – | – | – | – |
| CCCOc1ccc(-c2cc(O)c3ccc(OC)cc3n2)cc1 | 55.7 | – | – | – | – | – | – | – | – | – | – |
| CCCOc1ccc(-c2cc(OCCN3CCCCCC3)c3c(OC)cccc3n2)cc1 | 74.8 | – | – | – | – | – | – | – | – | – | – |
| CCCOc1ccc(-c2cc(OCCN3CCCCCC3)c3cccc(OC)c3n2)cc1 | 72.8 | – | – | – | – | – | – | – | – | – | – |
| CCCOc1ccc(-c2cc(OCCN3CCCCC3)c3c(OC)cccc3n2)cc1 | 83.4 | 19.1 | – | – | – | – | – | – | – | 59.4 (≈ 25 µg/mL) | – |
| CCCOc1ccc(-c2cc(OCCN(CC)CC)c3cccc(OC)c3n2)cc1 | 83.1 | 13.7 | – | – | – | – | – | – | – | 245 (≈ 100 µg/mL) | – |
